# About 250 (0.93%) of roughly 27,000 compounds were called active.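 Rule for the calls: active = mutant luminescence inhibited past about 50% while wild type luminescence and mutant growth stay under set limits (limit read from the data); inconclusive = mutant versus wild type luminescence inhibition gap past a set limit; inactive = the rest.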 For the sample, actives were picked, then their nearest neighbours and some compounds at random.
# Experiment: mutant yeast GCN4 reporter luminescence inhibitors – S. cerevisiae, eIF2B-epsilon R284H, Beta-Glo luminescence, primary screen (AID 688)
# Details: GCN4-lacZ luminescence; growth inhibition: measured here: mutant yeast growth, toxicity, concentration not given here; inhibition: stronger effect = higher value, screened at 25 µM (by protocol)
# Method in brief: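 Material – yeast eIF2B-epsilon R284H mutant carrying GCN4–beta-galactosidase fusion · Medium – YPD yeast growth medium · Compound – one concentration, 25 µM, 0.25% DMSO · Times – 16 h at 30 °C exposure · Signal – Beta-Glo luminescence plus absorbance at 595 nm · Read-out – % inhibition of reporter signal and growth versus controls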
SMILES,growth inhibition [%],inhibition
CCOC(=O)NC(C(F)(F)F)(C(F)(F)F)P(=O)(c1ccccc1)c1ccccc1,-5.56,-15.8% (inactive)
O=C(O)CCSc1nnc(-c2ccccc2)n1-c1ccccc1,-9.09,19.8% (inactive)
Cc1sc2nc(SCC(N)=O)n(C)c(=O)c2c1C,6.45,20.9% (inactive)
COc1ccc(-n2nnnc2SCC(=O)Nc2ccccc2)cc1,-13.6,0.65% (inactive)
Cc1ccc(-n2c(SCC(=O)Nc3ccc4c(c3)OCO4)nnc2-c2ccccn2)cc1,-2.78,-3.69% (inactive)
Cc1cc(=O)oc(C)c1C(=O)Nc1cnc2ccccc2c1,-3.7,17.1% (inactive)
CC(=O)NC1=NN(C(C)=O)C(C)(c2ccc(Cl)s2)S1 (stereo not given),6.67,44.3% (inactive)
O=c1[nH][nH]c(C(F)(F)F)c1C=NCc1ccccc1Cl,12.5,12% (inactive)
CC(C)C(=O)Nc1nnc(Sc2ccc(N(C)C)cc2)s1,-33.3,-11.6% (inactive)
CCC(C(=O)NCc1ccc(OC)cc1)n1nc(C)n2c(cc3occc32)c1=O (stereo not given),-9.52,47% (inactive)
Cc1ccc(C2(C(F)(F)F)N=C3Sc4cc(C)cc(C)c4N3C(=O)N2)cc1 (stereo not given),-4.76,31.4% (inactive)
CCCCCCSc1nsc(N)n1,5.56,30.6% (inactive)
CC(CO)N1CCS(=O)(=O)CC1 (stereo not given),15,18.1% (inactive)
CNC(=S)N1N=C(c2ccccc2)CC1c1ccc(Br)cc1 (stereo not given),-12.5,17.7% (inactive)
Cn1c2c(c(=O)n(C)c1=O)C(c1cccc([N+](=O)[O-])c1)Nc1ccccc1O2 (stereo not given),-14.3,20.4% (inactive)
O=C(CSc1nnc(-c2cnccn2)n1Cc1ccco1)c1ccc(Cl)c(Cl)c1,-22.6,4.49% (inactive)
COc1ccc(C2C(C(C)=O)=C(O)C(=O)N2Cc2cccnc2)cc1 (stereo not given),–,-0.66% (inactive)
Cc1ccc(-n2c(SCC(=O)Nc3ccc4c(c3)OCO4)nnc2-c2ccoc2C)cc1,–,-19.2% (inactive)
O=C(COc1ccccc1Cl)Nn1cnnc1,-7.89,14.3% (inactive)
CCOc1ccccc1NC(=O)C1CCCN(C(=O)Nc2ccccc2)C1 (stereo not given),-12.5,25.3% (inactive)
CCCNC(=O)N1CCN(C(=O)NCCC)CC1,5.13,3.89% (inactive)
COc1ccc(NC(=O)Nc2ccc3nc(C)c(C)nc3c2)cc1,-13.5,-3.08% (inactive)
Cc1nc(NC(=O)CN(C)S(=O)(=O)c2ccc(Cl)cc2)sc1C,5,-24.3% (inactive)
Cc1ccc(NC(=O)N2CCC(O)(c3cccnc3)CC2)cc1,12.8,17.2% (inactive)
CCOC(=O)C1=C(C)NC2=C(C(=O)CC(C)(C)C2)C1c1ccsc1 (stereo not given),-7.5,9.79% (inactive)
COc1ccc(S(=O)(=O)N2CCCC(C(=O)N3CCN(C)CC3)C2)cc1C (stereo not given),6.9,-4.21% (inactive)
C[C@H](NC(=O)OC(C)(C)C)c1nnc(SCC(N)=O)o1,7.41,12.5% (inactive)
CCC(=O)c1ccc(OCC(O)CN2CC(C)OC(C)C2)cc1 (stereo not given),4.55,-8.08% (inactive)

SMILES,growth inhibition [%],inhibition
Cc1nc2cc(NC(=O)NCc3ccccc3)ccc2o1,-9.52,-14.4% (inactive)
CCc1nnc(NC(=O)CSc2nc3ccccc3c(=O)n2CCCOC)s1,-4.35,-1.74% (inactive)
Cc1ccc(NC(=O)N2CCC(c3nc4c(nnn4Cc4c(F)cccc4Cl)c(=O)[nH]3)CC2)cc1,6.06,14.6% (inactive)
COc1ccc(C(C#N)N2N=C(C)CC2(C)C)cc1 (stereo not given),4.76,-5.47% (inactive)
O=c1/c(=C/c2ccc(CNS(=O)(=O)c3ccccc3)o2)sc2n1CCN=2,-8.62,62.4% (active)
CCCCNC(=O)CCNC(=O)c1ccc(C(C)(C)C)cc1,22.6,20.7% (inactive)
COC(=O)c1cccc(N(C(=O)c2ccco2)C(C(=O)NC2CCCC2)c2ccco2)c1 (stereo not given),–,-17.9% (inactive)
C=CCNC(=O)c1cc2nc(C3CC3)cc(C(F)F)n2n1,–,12.7% (inactive)
COc1ccc(C2CC(=O)C=C(NCC3CCCO3)C2)cc1 (stereo not given),10.8,17.6% (inactive)
COc1ccc(C2=NO[C@@H]3C(=O)N(Cc4ccccc4)C(=O)[C@H]23)cc1OC,14.3,7.78% (inactive)
CS(=O)(=O)c1ccc2nc(NC(=O)C3C4C=CC(C4)C3C(=O)O)sc2c1 (stereo not given),-6.9,55.1% (active)
CCCOc1cc(C)c(S(=O)(=O)n2nnc3ccccc32)cc1C,12.9,11.9% (inactive)
COc1ccc(CNCCCO)cc1OC,8.33,-1.06% (inactive)
Cc1ccc(S(=O)(=O)NCC(C)NS(C)(=O)=O)cc1 (stereo not given),1.47,-24.4% (inactive)
CCOC(=O)CSc1nccc(N(C)C)c1C#N,12,24.8% (inactive)
O=c1c2ccccc2oc2nc3n(c(=O)c12)CCCS3,4,24.9% (inactive)
CCN(CC(=O)NC1CCS(=O)(=O)C1)c1nc(-c2cccnc2)nc2ccccc12 (stereo not given),-30.9,20.1% (inactive)
CCOC(=O)CN1C(=O)C(=O)c2cc(C)ccc21,-4.55,21.8% (inactive)
COCCOCCn1cnc2ccccc21,6.67,18.1% (inactive)
CCCCNS(=O)(=O)c1ccc(S(=O)(=O)n2cnc3ccccc32)cc1,-31.6,-22.7% (inactive)
CC(=O)Nc1ccc(NC(=O)CSCc2cnn(-c3ccccc3)c2-n2cccc2)cc1,-16.7,13.1% (inactive)
COCC(=O)Nc1ccc(Br)cc1,-9.52,-24.5% (inactive)
O=C(O)CSc1nccn1-c1cccc(Cl)c1,-14.3,-8.74% (inactive)
CN(C(=O)COc1ccccc1)c1nnc(-c2ccncc2)s1,–,10.2% (inactive)
CCOc1ccc(N=C2SC(C(=O)O)CC(=O)N2C)cc1 (stereo not given),12,24.2% (inactive)
CCOC(=O)CSc1nnc(CNc2ccc(F)cc2)o1,3.45,19.4% (inactive)
COCc1[nH][nH]c(=O)c1C=Nc1ccc(F)cc1F,18.9,24.1% (inactive)
